Laboratory results as given in ChEMBL document CHEMBL2412964, “Discovery of novel tetrahydro-pyrazolo [4,3-c] pyridines for the treatment of neuropathic pain: synthesis and neuropharmacology” (Eur J Med Chem, 2013).
pIC50: −log10 of the molar value.

Tests used:
[1] = system: Rattus norvegicus; experiment: Antinociceptive activity in Wistar rat chronic constriction injury model assessed as reversal of spontaneous pain response at 100 mg/kg, ip after 60 mins (reference value: 4.6 +/- 0.6%); type: functional; details: route intraperitoneal
[2] = target: T1, Cannabinoid receptor 2 (Rattus norvegicus, UniProt Q9QZN9); experiment: Displacement of [3H]CP55940 from CB2 receptor in rat spleen homogenate after 90 mins; type: tissue-based
T1 sequence (Q9QZN9 whole entry): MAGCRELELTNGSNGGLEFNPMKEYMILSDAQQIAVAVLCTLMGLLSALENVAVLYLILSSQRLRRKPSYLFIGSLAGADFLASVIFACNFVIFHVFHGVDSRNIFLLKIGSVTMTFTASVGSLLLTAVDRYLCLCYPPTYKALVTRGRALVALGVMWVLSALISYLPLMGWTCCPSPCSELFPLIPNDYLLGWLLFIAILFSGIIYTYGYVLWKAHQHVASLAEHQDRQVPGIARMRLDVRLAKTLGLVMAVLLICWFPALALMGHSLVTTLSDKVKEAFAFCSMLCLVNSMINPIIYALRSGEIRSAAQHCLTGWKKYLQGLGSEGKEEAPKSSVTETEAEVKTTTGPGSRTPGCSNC
Summary of the method: (§1)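 Rat brain (CB1) or spleen (CB2) membranes, homogenized in tris/NaCl/MgCl2 pH 7.4, competed against 0.5 nM [3H]CP55940 in 50 mM Tris-HCl, 2 mM EDTA, 5 mM MgCl2, 0.2 mg/mL BSA, pH 7.4; 90 min incubation. Nonspecific binding with 1 µM WIN (CB1) or 1 µM SR144528 (CB2); triplicates averaged.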

[3] = system: Mus musculus; experiment: Antinociceptive activity in Swiss albino mouse assessed as inhibition of formalin-induced flinching at 100 mg/kg administered 30 mins prior to test measured up to 5 mins relative to control; type: functional
[4] = system: Mus musculus; experiment: Antiinflammatory activity in Swiss albino mouse assessed as inhibition of LPS-induced TNFalpha production at 100 mg/kg, ip administered 30 mins prior to LPS-challenge measured after 90 mins by ELISA relative to control; type: functional; details: route intraperitoneal
Summary of the method: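 Swiss albino mice (20–25 g, either sex) dosed i.p. with 100 mg/kg in 10 mL/kg; LPS 1.0 mg/kg in sterile PBS i.p. given 30 min later. Blood taken 90 min after LPS, plasma TNF measured by ELISA, expressed as % inhibition versus vehicle-treated control; n = 4, one-way ANOVA with Dunnett's test.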

[5] = system: Mus musculus; experiment: Antinociceptive activity in Swiss albino mouse assessed as inhibition of formalin-induced flinching at 100 mg/kg administered 30 mins prior to test measured for 10 to 30 mins relative to control; type: functional
[6] = system: Rattus norvegicus; experiment: Antinociceptive activity in Wistar rat chronic constriction injury model assessed as reversal of cold allodynia at 100 mg/kg, ip after 60 mins (reference value: 6.3 +/- 1.9%); type: functional; details: route intraperitoneal
[7] = system: Rattus norvegicus; experiment: Antinociceptive activity in Wistar rat partial sciatic nerve ligation model assessed as reversal of tactile allodynia at 100 mg/kg, ip after 30 mins (reference value: 7.7 +/- 0.7%); type: functional; details: route intraperitoneal
[8] = system: Rattus norvegicus; experiment: Antinociceptive activity in Wistar rat partial sciatic nerve ligation model assessed as reversal of cold allodynia at 100 mg/kg, ip after 30 mins (reference value: 4.1 +/- 1.0%); type: functional; details: route intraperitoneal
[9] = target: Cannabinoid receptor 1 (Rattus norvegicus, UniProt P20272); experiment: Displacement of [3H]CP55940 from CB1 receptor in rat brain homogenate after 90 mins; type: tissue-based; summary of the method: as §1
Sequence of Cannabinoid receptor 1 (P20272 whole entry): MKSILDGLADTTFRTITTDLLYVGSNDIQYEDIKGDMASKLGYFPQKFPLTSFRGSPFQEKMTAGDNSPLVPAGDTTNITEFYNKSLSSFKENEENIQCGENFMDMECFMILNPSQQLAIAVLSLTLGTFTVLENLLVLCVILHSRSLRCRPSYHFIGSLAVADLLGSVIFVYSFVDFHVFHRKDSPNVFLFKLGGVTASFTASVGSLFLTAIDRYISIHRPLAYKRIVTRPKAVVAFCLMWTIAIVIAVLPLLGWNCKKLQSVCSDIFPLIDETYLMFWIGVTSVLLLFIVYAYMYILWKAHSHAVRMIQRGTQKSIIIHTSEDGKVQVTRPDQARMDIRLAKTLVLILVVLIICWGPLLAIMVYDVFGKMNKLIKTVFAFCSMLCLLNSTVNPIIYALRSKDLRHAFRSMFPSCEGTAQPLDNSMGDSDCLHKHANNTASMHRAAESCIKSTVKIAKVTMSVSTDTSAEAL

[10] = system: Radical scavenging activity; experiment: Antioxidant activity assessed as DPPH radical scavenging activity after 20 mins […]; type: functional
Summary of the method: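 Compounds mixed with methanolic DPPH (final 300 µM) in microplate; after 20 min absorbance at 517 nm read; methanolic DPPH as control. % scavenging = (A DPPH − A DPPH+compound)/A DPPH × 100; dose–response curve used for IC50.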

[11] = system: Rattus norvegicus; experiment: Antinociceptive activity in Wistar rat chronic constriction injury model assessed as reversal of tactile allodynia at 100 mg/kg, ip after 30 mins (reference value: 3.4 +/- 0.8%); type: functional; details: route intraperitoneal
[12] = system: Rattus norvegicus; experiment: Antinociceptive activity in Wistar rat partial sciatic nerve ligation model assessed as reversal of spontaneous pain response at 100 mg/kg, ip after 120 mins (reference value: 1.2 +/- 0.1%); type: functional; details: route intraperitoneal
[13] = system: Rattus norvegicus; experiment: Antinociceptive activity in Wistar rat chronic constriction injury model assessed as reversal of cold allodynia at 100 mg/kg, ip after 30 mins (reference value: 0.6 +/- 2.7%); type: functional; details: route intraperitoneal
[14] = system: Rattus norvegicus; experiment: Antinociceptive activity in Wistar rat partial sciatic nerve ligation model assessed as reversal of mechanical allodynia at 100 mg/kg, ip after 30 mins (reference value: 2.9 +/- 0.3%); type: functional; details: route intraperitoneal
[15] = system: Rattus norvegicus; experiment: Antinociceptive activity in Wistar rat partial sciatic nerve ligation model assessed as reversal of mechanical allodynia at 100 mg/kg, ip after 120 mins (reference value: 2.9 +/- 0.3%); type: functional; details: route intraperitoneal
[16] = system: Mus musculus; experiment: Neurotoxicity in Swiss albino mouse assessed as minimal motor impairment at 300 mg/kg after 4 hrs by rotarod test; type: toxicity, organism-based; set-up: dose 300 mg/kg; details: in vivo
Summary of the method: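 Swiss albino mice of either sex, 20-25 g, dosed at 30, 100 and 300 mg/kg, three per group. Minimal motor impairment scored by rotarod at 0.5 and 4.0 h after dosing. Reported value is the lowest dose giving impairment in half or more of the mice.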

[17] = system: Rattus norvegicus; experiment: Antinociceptive activity in Wistar rat partial sciatic nerve ligation model assessed as reversal of cold allodynia at 100 mg/kg, ip after 60 mins (reference value: 2.5 +/- 0.3%); type: functional; details: route intraperitoneal
[18] = system: Mus musculus; experiment: Antinociceptive activity in Swiss albino mouse assessed as inhibition of acetic acid-induced writhing at 100 mg/kg administered 30 mins prior to acetic acid-challenge measured for 30 mins relative to control; type: functional
Summary of the method: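 Swiss albino mice (20–25 g, either sex); writhing induced by i.p. 0.1 mL of 2.0% v/v acetic acid given half an hour after test compound dosing.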

[19] = system: Rattus norvegicus; experiment: Antinociceptive activity in Wistar rat chronic constriction injury model assessed as reversal of tactile allodynia at 100 mg/kg, ip after 120 mins (reference value: 4.1 +/- 2.1%); type: functional; details: route intraperitoneal
[20] = system: Rattus norvegicus; experiment: Antinociceptive activity in ip dosed Wistar rat partial sciatic nerve ligation model assessed as reversal of spontaneous pain response after 30 mins; type: functional; details: 0.5 h
Summary of the method: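 Wistar rats (200–250 g) with nerve injury, compounds i.p. in 30% v/v PEG 400; dose–response curves in each sensory test (spontaneous pain and cold allodynia as paw withdrawal duration; tactile allodynia and hyperalgesia as withdrawal threshold). ED50 linearly interpolated between doses just above and below 50% response; time of peak effect recorded.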

[21] = system: Rattus norvegicus; experiment: Antinociceptive activity in Wistar rat partial sciatic nerve ligation model assessed as reversal of mechanical allodynia at 100 mg/kg, ip after 60 mins (reference value: 2.8 +/- 0.3%); type: functional; details: route intraperitoneal
[22] = target: Cathepsin S (Homo sapiens) (UniProt P25774); experiment: Inhibition of human recombinant cathepsin S using Z-Val-Val-Arg-AMC as substrate at 50 uM preincubated for 10 mins prior to substrate addition measured after 30 mins by fluorescence spectrophotometric analysis relative to control
Sequence of Cathepsin S (Homo sapiens) (P25774 115-331 limits assumed): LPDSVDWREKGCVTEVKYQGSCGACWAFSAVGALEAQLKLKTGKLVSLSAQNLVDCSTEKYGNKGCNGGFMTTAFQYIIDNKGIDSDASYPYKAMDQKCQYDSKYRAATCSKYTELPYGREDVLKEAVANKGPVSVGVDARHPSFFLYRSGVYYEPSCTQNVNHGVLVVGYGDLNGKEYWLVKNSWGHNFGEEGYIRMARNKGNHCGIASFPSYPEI

Row | SMILES | Activity [1] | pIC50 [2] | inhibition in vivo at 100 mg/kg [3] | inhibition in vivo at 100 mg/kg [4] | inhibition in vivo at 100 mg/kg [5] | Activity [6] | Activity [7] | Activity [8] | pIC50 [9] | pIC50 [10] | Activity [11] | Activity [12] | Activity [13] | Activity [14] | Activity [15] | Activity [16] | Activity [17] | inhibition in vivo at 100 mg/kg [18] | Activity [19] | ED50 [20] | other results
1 | CCN1CCc2c(c(C(C)(C)C)nn2C(=O)Nc2ccc(C)cc2C)C1 | 90.9% | < 6.00 | 15.7% | 58.9% | 59.9% | 50.4% | 61.6% | 62.1% | < 6.00 | 3.87 | 69.7% | 64.2% | 53.9% | 62.3% | 46.3% | Non-toxic | 52.7% | 71.1% | 58% | 7.4 mg/kg | Activity [21]: 56.3%; inhibition [22]: 12.1%
2 | CCN1CCc2c(c(C(C)(C)C)nn2C(=O)Nc2c(C)cccc2C)C1 | 90.7% | < 6.00 | 15.7% | 77.6% | 68% | 61.2% | 89.4% | 58.3% | < 6.00 | 3.99 | 90.1% | 57.8% | 61.4% | 95.5% | 50% | Non-toxic | 56% | 73.7% | 69.7% | 8.1 mg/kg | Activity [21]: 57.7%; inhibition [22]: 34.1%
3 | CCN1CCc2c(c(C(C)(C)C)nn2C(=O)Nc2ccc(Br)cc2)C1 | 85.9% | < 6.00 | 0% | 86.4% | 72.1% | 65% | 61.6% | 55.4% | 7.30 | 4.09 | 66.7% | 43.1% | 73% | 59.8% | 41.1% | Non-toxic | 50.6% | 72.8% | 50.5% | 29 mg/kg | Activity [21]: 53.6%; inhibition [22]: 39.9%
